T cruzi growth-1 – T. cruzi intracellular proliferation inhibitors, primary screen, cell-based, beta-gal Tulahuen parasites, NIH3T3 host, luminescence | T. cruzi beta-gal in NIH3T3, GalScreen luminescence, 90 h | inhibition, % at 8.34 µM | 5.9% of 77,000 active | AID 624255, 2012;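 active = mean inhibition above about 93%, with at least 55% of replicates each passing it, limit read from the data, passing the limit was not always enough; inconclusive = only one of those two conditions holds; inactive = neither condition holds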
GASC1 inh – inhibitors of GASC-1 (KDM4C) histone demethylase, primary screen, biochemical, single concentration HTS; Lysine-specific demethylase 4C (Homo sapiens), Q9H3R0; GST-KDM4C 2-372, H3K9me3 peptide, LANCE TR-FRET; inhibition, % at 12.5 µM; 0.15% of 96,000 active; AID 720574, 2013;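 active = mean replicate inhibition above about 25%, with at least 55% of replicates also reaching it, limit read from the data, passing the limit was not always enough; inconclusive = only one of those two conditions met; inactive = neither condition met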
Target sequence (Q9H3R0 2-372 limits assumed): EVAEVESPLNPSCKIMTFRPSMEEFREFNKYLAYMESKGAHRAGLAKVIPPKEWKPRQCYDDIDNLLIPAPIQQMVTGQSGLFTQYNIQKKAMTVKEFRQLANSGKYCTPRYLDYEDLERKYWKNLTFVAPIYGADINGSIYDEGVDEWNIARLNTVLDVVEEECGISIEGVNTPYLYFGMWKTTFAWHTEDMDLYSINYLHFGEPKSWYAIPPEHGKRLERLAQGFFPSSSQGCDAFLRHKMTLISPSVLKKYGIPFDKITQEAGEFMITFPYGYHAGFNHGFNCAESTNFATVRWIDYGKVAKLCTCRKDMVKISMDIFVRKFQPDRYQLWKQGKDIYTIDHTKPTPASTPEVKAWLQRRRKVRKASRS
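Material: N-terminal GST-fused human GASC-1 (KDM4C) fragment, residues 2-372. Input: 10 nM enzyme. Incubation: enzyme reaction 30 min, then detection 60 min, both room temperature. Doses: one test concentration per compound. Read-out basis: inhibition from TR-FRET ratio decrease. Detection: LANCE TR-FRET, excitation 340 nm, emissions 618 and 671 nm.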
IDH1 mut inh – inhibitors of IDH1 R132H reductase, primary screen, biochemical, plate reader, single point; Isocitrate dehydrogenase [NADP] cytoplasmic (Homo sapiens), O75874; diaphorase/resazurin fluorescence, 60 min; inhibition, % at 10 µM; 0.18% of 70,000 active; in the data active = inhibition above about 34%; inconclusive = no clear call, values can overlap the other calls; inactive = below about 11%;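 also: 0% = DMSO and 100% = no enzyme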
Target sequence (O75874 whole entry R132H): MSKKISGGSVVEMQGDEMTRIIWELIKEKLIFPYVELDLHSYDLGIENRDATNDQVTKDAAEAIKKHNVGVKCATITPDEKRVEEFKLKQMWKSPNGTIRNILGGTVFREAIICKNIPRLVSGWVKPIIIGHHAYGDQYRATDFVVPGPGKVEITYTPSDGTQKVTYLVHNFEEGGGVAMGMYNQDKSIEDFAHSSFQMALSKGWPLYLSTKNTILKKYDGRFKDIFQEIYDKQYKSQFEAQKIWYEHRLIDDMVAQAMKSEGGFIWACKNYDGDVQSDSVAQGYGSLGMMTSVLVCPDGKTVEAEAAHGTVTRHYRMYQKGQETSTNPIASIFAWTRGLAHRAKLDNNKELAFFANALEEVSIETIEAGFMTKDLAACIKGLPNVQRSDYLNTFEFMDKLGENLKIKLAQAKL
T cruzi growth-2 – T. cruzi intracellular proliferation inhibitors, confirmation, cell-based, NIH3T3 host, beta-gal parasite, luminescence, cherry-pick | shares compounds with T cruzi growth-1 | T. cruzi beta-gal in NIH3T3, GalScreen luminescence, 90 h | inhibition, % at 8.35 µM | 72% of 5,600 active;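 active = mean replicate inhibition above about 95% and at least 55% of replicates individually reaching it, limit read from the data; inconclusive = only one of the two criteria is met; inactive = neither criterion is met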
T cruzi growth-3 – inhibitors of intracellular T. cruzi replication, confirmation, NIH3T3 host cells, beta-gal parasites, cherry-pick, set 2; shares compounds with T cruzi growth-1; T. cruzi beta-gal in NIH3T3, GalScreen luminescence, 90 h; inhibition, % at 2.09 µM; 21% of 5,600 active;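 active = mean inhibition above about 95%, with at least 55% of replicates also reaching it, limit read from the data; inconclusive = meets just one of the two conditions; inactive = meets neither condition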;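 also: plate controls were neutral control median for no effect and positive control median for full effect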
NIH3T3 tox – cytotoxicity in mouse NIH/3T3 fibroblasts, confirmation, cytotoxicity control for T. cruzi proliferation inhibitor project, cell-based, cherry-pick, single point | shares compounds with T cruzi growth-1 | NIH/3T3 viability, CellTiter-Glo ATP luminescence, 90 h | cytotoxicity (signal decrease), % at 8.35 µM | 14% of 5,600 active | AID 651742, 2012;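 active = mean signal decrease across replicates above about 35% based on untreated-well scatter, with enough replicates individually passing, limit read from the data; inconclusive = no rule stated though some were filed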;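 also: 0% = median of neutral control wells and 100% = median of positive control wells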
NIH3T3 tox 2 – NIH/3T3 fibroblast cytotoxicity, confirmation, cytotoxicity control, cell-based, cherry-pick, single point, set 2. shares compounds with T cruzi growth-1. NIH/3T3 viability, CellTiter-Glo ATP luminescence, 90 h. inhibition, % at 24.9 µM. 56% of 5,600 active. AID 651744, 2012;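 active = mean loss of cell viability signal at or above a set limit, and enough replicates individually reaching it; inconclusive = meets only the mean limit or only the replicate share; inactive = meets neither condition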;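 also: 0% = median of neutral control wells and 100% = median of positive control wells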
An asterisk follows results filed as active; ? = inconclusive; . = no result given; ! = a repeat was not active. The entries come from a sample that favours hits as a whole.

SMILES	T cruzi growth-1	GASC1 inh	IDH1 mut inh	T cruzi growth-2	T cruzi growth-3	NIH3T3 tox	NIH3T3 tox 2
COc1ccccc1NC(=O)c1cc2ccccc2c(C=Nc2ccc(NC(C)=O)cc2)c1O	.	.	-1.0	.	.	.	.
O=C(CSc1nnc(-c2ccccc2)n1-c1ccccc1)Nc1cccc(Br)c1	.	.	0.1	.	.	.	.
COCC(=O)NC[C@H]1N[C@H](CO)[C@@H]1c1ccc(C2=CCCCC2)cc1	98.2*	2.7	.	69.5	-9.0	-9.9	12.2
COC(=O)c1ccccc1NC(=O)CNS(=O)(=O)c1c(C)cc(C)cc1C	.	.	0.1	.	.	.	.
O=C(Nc1ccccc1F)N1CCCCN2[C@H](CO)[C@@H](c3ccc(C4=CCCCC4)cc3)[C@H]2C1	102.8*	.	.	111.2*	73.2	38.6*	106.7*
O=C(Nc1ccccc1C(=O)O)c1cccc(NS(=O)(=O)c2ccc(Cl)cc2)c1	.	.	-1.4	.	.	.	.
Cc1ccccc1S(=O)(=O)N1CCCCN2[C@H](CO)[C@@H](c3ccc(-c4cccnc4)cc3)[C@@H]2C1	73.7	-1.1	.	.	.	.	.
Cc1noc(C)c1S(=O)(=O)N(C)C[C@@H]1OCCCC[C@H](C)Oc2ccc(NC(=O)Nc3cccc4ccccc34)cc2C(=O)N([C@H](C)CO)C[C@@H]1C	108.7*	-6.2	.	98.1*	-36.7	73.9*	77.3*
C/C=C/c1ccc2c(c1)O[C@H](CN(C)S(=O)(=O)c1ccc(C)cc1)[C@H](C)CN([C@H](C)CO)S2(=O)=O	116.9*	-1.8	-3.6	107.4*	52.1	6.3	78.1*
C[C@H]1CCCCO[C@@H](CN(C)C(=O)Nc2ccc3c(c2)OCO3)[C@@H](C)CN([C@@H](C)CO)C(=O)c2cc(NC(=O)Nc3ccccc3)ccc2O1	117.2*	-1.2	.	111.0*	6.1	-14.5	-2.5
COc1ccccc1-c1ccc([C@@H]2[C@@H](CO)N(C(=O)C3CC3)[C@H]2C#N)cc1	105.4*	-0.2	.	73.0	7.8	-21.3	6.7
CC(C)CC#Cc1ccc2c(c1)O[C@H](CN(C)Cc1ccc(F)cc1)[C@H](C)CN([C@H](C)CO)S2(=O)=O	66.2	.	-10.0	.	.	.	.
COc1cc2c(cc1-c1coc3c4c(ccc3c1=O)OC(C)(C)C=C4)OCO2	.	.	0.8	.	.	.	.
CCOc1ccc(NC(=O)C(C)Sc2nc3ccccc3c(=O)n2-c2cccc(C)c2)cc1 (stereo unspecified)	.	.	-1.0	.	.	.	.
COC(CC(c1c(O)cc2cc(C)oc(=O)c2c1O)c1c(O)cc2cc(C)oc(=O)c2c1O)C(=O)O (stereo unspecified)	.	.	-0.9	.	.	.	.
C/C=C(\C)C(=O)O[C@@H]1c2c(ccc3ccc(=O)oc23)OC(C)(C)[C@@H]1OC(C)=O	.	.	1.2	.	.	.	.
O=C(Nc1ccc(S(=O)(=O)Nc2ncccn2)cc1)c1ccc2c(c1)OCCO2	.	.	0.3	.	.	.	.
O=C(Nc1cc(F)ccc1F)N1CCCCN2[C@H](CO)[C@@H](c3ccc(-c4ccccc4)cc3)[C@H]2C1	36.0	-0.1	.	.	.	.	.
C[C@@H]1CN([C@H](C)CO)C(=O)c2cc(C#Cc3cccc(F)c3)cnc2O[C@@H]1CN(C)C(=O)c1ccccc1F	86.2	-0.3	-0.6	.	.	.	.
CO[C@H]1CN(C)C(=O)c2cc(NC(=O)Nc3cc(F)ccc3F)ccc2OC[C@H](C)NC[C@@H]1C	?	1.6	0.5	8.7	-46.0	4.9	22.8
Cc1cc(C)c(NC(=O)CSc2nc(-c3ccc(F)cc3)cs2)c(C)c1	.	.	0.6	.	.	.	.
CC(C)CC#Cc1cnc2c(c1)C(=O)N([C@@H](C)CO)C[C@@H](C)[C@H](CN(C)C(=O)Nc1cc(F)ccc1F)O2	115.0*	0.0	0.9	101.4*	99.7*	12.7	74.4*
C[C@@H]1CN([C@@H](C)CO)C(=O)c2cccc(NC(=O)C3CCOCC3)c2O[C@@H]1CN(C)Cc1ccc(Oc2ccccc2)cc1	42.1	-0.7	-1.0	.	.	.	.
Cc1nc(SCC(=O)Nc2oc(-c3ccccc3)c(-c3ccccc3)c2C#N)nc2c1CCCC2	.	.	0.3	.	.	.	.
COc1ccc(NC(=O)Nc2ccc3c(c2)C(=O)N([C@@H](C)CO)C[C@@H](C)[C@H](CN(C)S(=O)(=O)c2c(C)noc2C)OCCCC[C@@H](C)O3)cc1	-69.9	-1.0	.	.	.	.	.
SMILES	T cruzi growth-1	GASC1 inh	IDH1 mut inh	T cruzi growth-2	T cruzi growth-3	NIH3T3 tox	NIH3T3 tox 2
O=S(=O)(NCc1nc2ccccc2[nH]1)c1ccc(Cl)c(Cl)c1	.	.	-0.3	.	.	.	.
C[C@@H]1CN([C@@H](C)CO)S(=O)(=O)c2ccc(Br)cc2O[C@@H]1CN(C)Cc1cccnc1	112.2*	1.2	0.1	107.0*	80.4	10.8	13.1
OC[C@H]1[C@@H](c2ccc(Br)cc2)[C@H]2CN(Cc3ccccn3)CCCCN21	25.4	-0.4	.	.	.	.	.
COc1cc(/C=C/C(=O)OCC[N+](C)(C)C)cc(OC)c1O	.	.	-0.9	.	.	.	.
COc1ccc(OC)c(N(CC(=O)Nc2ccc(I)cc2C)S(C)(=O)=O)c1	.	.	-0.4	.	.	.	.
CCC(=O)N1[C@@H](CO)[C@@H](c2ccc(-c3cccnc3)cc2)[C@@H]1CN(CC)C(C)=O	97.7*	0.1	.	-4.4	17.8	-3.0	13.0
C[C@H](CO)N1C[C@H](C)[C@H](CN(C)C(=O)Nc2ccc(F)cc2)Oc2ncc(C#Cc3cccc(F)c3)cc2C1=O	?	-3.3	1.7	89.8	67.5	74.7*	104.5*
COc1ccccc1-c1cnc2c(c1)C(=O)N([C@H](C)CO)C[C@@H](C)[C@@H](CN(C)C(C)=O)O2	98.7*	-0.5	-0.6	?	42.4	15.7	23.9
CC(=O)c1ccc(N2CCN(C(=S)Nc3ccc(S(=O)(=O)Nc4ncccn4)cc3)CC2)cc1	.	.	0.1	.	.	.	.
CN(C)CC#Cc1ccc([C@H]2[C@@H](CO)N3CCCCN(C(=O)CN(C)C)C[C@@H]23)cc1	-4.8	3.1	.	.	.	.	.
Cc1ccc(NS(=O)(=O)c2cc(C(=O)Nc3ccccc3C(=O)N3CCOCC3)ccc2Cl)c(C)c1	.	.	-0.2	.	.	.	.
C[C@@H]1CN([C@@H](C)CO)C(=O)c2cccc(NC(=O)c3ccncc3)c2O[C@H]1CN(C)Cc1ccccc1	63.9	-0.5	.	.	.	.	.
CN(C)CC(=O)N1[C@H](C#N)[C@@H](c2ccc(C#CC3CC3)cc2)[C@@H]1CO	83.9	0.4	.	.	.	.	.
